Measured values published in PMC10947042 (Chemmedchem, 2022).
Values belong to the compound of their own block, whether it stands above or below them.

Columns and labels:
[1] = Solubility in the buffer solution; assay type: physicochemical
B35 cells = assay: Receptor-mediated endocytosis assay, B35 cells; assay type: cell-based
Outline: (§1)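 Cells grown in DMEM/10 % FCS, then serum‑free DMEM for 16 h. Compound added 30 min (final DMSO ≤1 %), then Tfn‑TxR (final 5.0 μg/mL) or EGF‑TxR (final 1.0 μg/mL) as applicable, 10 min at 37 °C. Surface ligand stripped with ice‑cold acid wash (pH 2.8), 4 % PFA fix, DAPI stain, fluorescence microscopy. Quantified as integrated intensity per cell, % of vehicle control.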

HeLa cells = assay: Receptor-mediated endocytosis assay, HeLa cells; assay type: cell-based
Outline: as §1

B104 cells = assay: Receptor-mediated endocytosis assay, B104 cells; assay type: cell-based
Outline: as §1

HER14 cells = assay: Receptor-mediated endocytosis assay, HER14 cells; assay type: cell-based
Outline: as §1

[2] = Rat blood plasma stability; assay type: in vitro ADME; details: 5 % rat blood plasma, Figure 3E
A431 cells = assay: Receptor-mediated endocytosis assay, A431 cells; assay type: cell-based; details: 30 μM, data not shown
Swiss 3T3 cells = assay: Receptor-mediated endocytosis assay, Swiss 3T3 cells; assay type: cell-based
Outline: as §1

dynamin I [3] = assay: Malachite Green GTPase assay, dynamin I; assay type: biochemical, sheep; details: increasing GTP or phospholipid (PS) concentration, Figure 2
Outline: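 GTP 0.3 mM, PS liposomes ~4 μg/ml (GTP or PS varied). Compound present; 30 min, 37 °C; EDTA stop; malachite green A650 against phosphate standard. Basal subtracted; Michaelis‑Menten and Lineweaver‑Burk fits.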

dynamin I [4] = details: read-out: IC50 for dynamin I inhibition; in vitro dynamin I GTPase; cited from earlier work
COS7 cells = assay: Receptor-mediated endocytosis assay, COS7 cells; assay type: cell-based; details: at up to 300 μM
Outline: as §1

dyn II = details: read-out: dyn II IC50; cited from earlier work

Structure (SMILES): CCC(=O)Oc1ccc(C=C(C#N)C(=O)NCCCNC(=O)C(C#N)=Cc2ccc(OC(=O)CC)c(OC(=O)CC)c2)cc1OC(=O)CC [Compound 4, Propionic acid 5‐(2‐{3‐[3‐(3,4‐bis‐propionyloxyphenyl)‐2‐cyanoacryloylamino]propylcarbamoyl}‐2‐cyanovinyl)‐2‐propionyloxyphenyl ester]
transferrin and EGF uptake (where applicable) (B35 cells; 30 μM, data not shown): inhibited transferrin and EGF uptake
effect on EGF‐TxR uptake (CME) (HeLa cells; 30 μM): marked reduction in CME
transferrin and EGF uptake (where applicable) (B104 cells; 30 μM, data not shown): inhibited transferrin and EGF uptake
transferrin and EGF uptake (where applicable) (HER14 cells; 30 μM, data not shown): inhibited transferrin and EGF uptake
time until hydrolysis was complete [2]: ≈ 60 min
transferrin and EGF uptake (where applicable) (A431 cells): inhibited transferrin and EGF uptake
transferrin and EGF uptake (where applicable) (Swiss 3T3 cells; 30 μM, data not shown): inhibited transferrin and EGF uptake

Structure (SMILES): CC(=O)Oc1ccc(C=C(C#N)C(=O)NCCCNC(=O)C(C#N)=Cc2ccc(OC(C)=O)c(OC(C)=O)c2)cc1OC(C)=O [Compound 3, Acetic acid 2‐acetoxy‐5‐(2‐cyano‐2‐{3‐[2‐cyano‐3‐(3,4‐diacetoxyphenyl)acryloylamino]propylcarbamoyl}vinyl)phenyl ester]
solubility in the buffer solution / under physiological conditions [1]: insoluble

Structure (SMILES): N#CC(=Cc1ccc(O)c(O)c1)C(=O)NCCCNC(=O)C(C#N)=Cc1ccc(O)c(O)c1 [Compound 2, 2‐Cyano‐N‐{3‐[2‐cyano‐3‐(3,4‐dihydroxyphenyl)acryloylamino]propyl}‐3‐(3,4‐dihydroxyphenyl)acrylamide]
mode of dynamin inhibition (dynamin I [3]): non‐GTP and non‐lipid dependent manner
IC50 (dynamin I [4]): 1700 ± 2000 nM
endocytosis block (B35 cells; at up to 300 μM): largely ineffective
effect on EGF‐TxR uptake (CME) (HeLa cells; 100 μM): no effect on CME
endocytosis block (HeLa cells; at up to 300 μM): largely ineffective
endocytosis block (COS7 cells): largely ineffective
endocytosis block (B104 cells; 100 μM, not shown): essentially complete
IC50 (dyn II): 500 nM
endocytosis block (HER14 cells; 100 μM, not shown): essentially complete
endocytosis block (TxR‐Tfn uptake) (Swiss 3T3 cells; 100 μM): essentially complete

Results, then the compound that gave them:

solubility in the buffer solution / under physiological conditions [1]: insoluble
Structure (SMILES): CCCCCC(=O)Oc1ccc(C=C(C#N)C(=O)NCCCNC(=O)C(C#N)=Cc2ccc(OC(=O)CCCCC)c(OC(=O)CCCCC)c2)cc1OC(=O)CCCCC [Compound 8, Hexanoic acid 5‐(2‐{3‐[3‐(3,4‐bis‐hexanoyloxyphenyl)‐2‐cyanoacryloylamino]‐propylcarbamoyl}‐2‐cyanovinyl)‐2‐hexanoyloxyphenyl ester]

solubility in the buffer solution / under physiological conditions [1]: insoluble
Structure (SMILES): CC(C)(C)C(=O)Oc1ccc(C=C(C#N)C(=O)NCCCNC(=O)C(C#N)=Cc2ccc(OC(=O)C(C)(C)C)c(OC(=O)C(C)(C)C)c2)cc1OC(=O)C(C)(C)C [Compound 9, 2,2‐Dimethylpropionic acid 5‐[2‐(3‐{3‐[3,4‐bis‐(2,2‐dimethylpropionyloxy)phenyl]‐2‐cyanoacryloylamino}propylcarbamoyl)‐2‐cyanovinyl]‐2‐(2,2‐dimethylpropionyloxy)phenyl ester]
